Screening results as filed in PubChem BioAssay.
CAL PDZ FP-1: blocks peptide binding to the human CAL PDZ domain. Q9HD26. purified CAL PDZ, TMR-peptide fluorescence polarization, 1 h. inhibition, % at 24.9 µM. hit rate 0.92% among 300,000;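 active means mean inhibition of at least 30% with at least half of replicates also reaching 30%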
PDI turbidity: blocks human protein disulfide isomerase activity. inhibition, % at 10 µM. P07237. hit rate 0.052% among 350,000. PDI insulin aggregation turbidity, A650, 90 min. AID 588391;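 active means mean inhibition across replicates of 30% or more, whatever share of single replicates reach that level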
RAD54 inh: inhibitors of human RAD54 branch migration; AID 602329; inhibition, % at 10.4 µM; Q92698; RAD54 Holliday junction branch migration, FAM/BHQ fluorescence; hit rate 0.14% among 360,000;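 active means mean normalized replicate activity at least 40 and at least half of replicates scoring 40 or more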;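 further: inhibitors cause a drop in the FAM fluorescence signal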
Target sequence (Q92698 whole entry, looked up): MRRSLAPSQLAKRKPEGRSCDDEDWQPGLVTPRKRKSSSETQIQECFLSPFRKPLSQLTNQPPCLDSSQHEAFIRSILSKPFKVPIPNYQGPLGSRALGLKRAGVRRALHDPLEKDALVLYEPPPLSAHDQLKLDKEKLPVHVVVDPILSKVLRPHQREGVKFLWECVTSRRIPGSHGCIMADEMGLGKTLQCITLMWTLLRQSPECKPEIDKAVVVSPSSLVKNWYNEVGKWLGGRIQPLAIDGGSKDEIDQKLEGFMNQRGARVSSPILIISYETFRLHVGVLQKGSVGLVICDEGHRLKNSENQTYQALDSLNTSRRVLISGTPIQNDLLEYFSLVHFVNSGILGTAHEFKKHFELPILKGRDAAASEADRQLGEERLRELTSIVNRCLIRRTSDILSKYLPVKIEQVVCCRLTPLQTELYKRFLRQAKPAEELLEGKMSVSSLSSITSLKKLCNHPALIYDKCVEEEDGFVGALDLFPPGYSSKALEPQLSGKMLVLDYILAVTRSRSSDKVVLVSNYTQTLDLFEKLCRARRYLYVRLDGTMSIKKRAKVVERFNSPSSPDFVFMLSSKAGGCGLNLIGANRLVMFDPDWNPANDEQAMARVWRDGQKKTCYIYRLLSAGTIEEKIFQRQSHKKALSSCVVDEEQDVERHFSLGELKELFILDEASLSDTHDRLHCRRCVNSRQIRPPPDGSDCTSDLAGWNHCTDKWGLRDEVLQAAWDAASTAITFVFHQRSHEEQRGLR
ERp5 block: ERp5 (human) disulfide isomerase inhibition | AID 651711 | ERp5 insulin aggregation, absorbance 650 nm, 90 min | hit rate 0.05% among 350,000 | inhibition, % at 9.99 µM | Q15084;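 active means mean replicate inhibition above about 25%, with every replicate also reaching it, limit read from the data, passing the limit was not always enough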
CAL PDZ FP-2: inhibitors of human CAL PDZ peptide binding; purified CAL PDZ, TMR-peptide fluorescence polarization, 1 h; inhibition, % at 20 µM; Q9HD26; hit rate 0.02% among 330,000; AID 504414;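 active means highest replicate inhibition of at least 40%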
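Material: tagged CAL PDZ protein CerCALP, purified; buffer or medium: sodium phosphate/NaCl buffer pH 7.4 with TCEP, IgG, Thesit; also added: fluorescent TMR peptide probe; schedule: 1 h incubation at room temperature before polarization reading; technique: fluorescence polarization from S- and P-plane intensities, G-factor corrected; control set: unlabelled peptide and DMSO controls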
RAD52 anneal inh: RAD52 (human) annealing inhibition; P43351; recombinant RAD52 DNA annealing, FRET fluorescence; inhibition, % at 18.7 µM; hit rate 0.46% among 360,000;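 active means every replicate showing at least 50% inhibition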
Hits are given with their value; ! = not active in a repeat. This is a sample that favours compounds with a hit; in the whole collection about 1% have one here.

Screening COc1ccc(NC(=O)c2cccc(N3C(=O)C4C5C=CC(C5)C4C3=O)c2)c(OC)c1 (centres undefined) returned CAL PDZ FP-1 inactive, PDI turbidity inactive, RAD54 inh inactive, ERp5 block inactive, CAL PDZ FP-2 inactive and RAD52 anneal inh inactive.
Screening CC(=O)c1cccc(CN2CCN(CC=C(C)C)C(CCO)C2)c1 (centres undefined) returned CAL PDZ FP-1 51, PDI turbidity inactive, RAD54 inh inactive, ERp5 block inactive and RAD52 anneal inh inactive.
C[C@H]1CCCCO[C@H](CN(C)C(=O)Cc2ccccc2)[C@@H](C)CN([C@@H](C)CO)C(=O)c2cc(NC(=O)Nc3ccc(F)cc3)ccc2O1 was read as RAD54 inh inactive, ERp5 block inactive and RAD52 anneal inh inactive.
Screening COc1ccc(S(=O)(=O)Nc2ccc3c(c2)C(=O)N([C@H](C)CO)C[C@@H](C)[C@H](CN(C)CC2CC2)O3)cc1 returned RAD54 inh inactive, ERp5 block inactive and RAD52 anneal inh inactive.
`COc1ccc(NC(=O)N(C)C[C@H]2Oc3ccc(NS(=O)(=O)c4ccc(F)cc4)cc3CC(=O)N([C@@H](C)CO)C[C@@H]2C)cc1` gave ERp5 block inactive and RAD52 anneal inh inactive.
`C[C@@H]1CCCCO[C@@H](CN(C)Cc2ccc3c(c2)OCO3)[C@H](C)CN([C@@H](C)CO)C(=O)c2cc(NC(=O)Nc3ccc(C(F)(F)F)cc3)ccc2O1` gave RAD54 inh inactive, ERp5 block inactive and RAD52 anneal inh 50.5.
C[C@@H]1CN([C@H](C)CO)C(=O)c2cc(NC(=O)Cc3cn(C)c4ccccc34)ccc2O[C@@H]1CN(C)C was read as RAD54 inh inactive, ERp5 block inactive and RAD52 anneal inh inactive.
O=C(Oc1ccccc1)N1CCOCC1 was read as CAL PDZ FP-1 74, PDI turbidity inactive, RAD54 inh inactive, ERp5 block inactive, CAL PDZ FP-2 inactive and RAD52 anneal inh inactive.
For COCC(=O)Nc1ccc2c(c1)C(=O)N(C)[C@H]1CC[C@@H](CC(=O)NCc3ccccc3Cl)O[C@H]1CO2 the results were RAD54 inh inactive.
For COc1c(Cl)cc(Br)c(OC)c1C(=O)NC(=O)Nc1nc(C)cc(C)n1 the results were CAL PDZ FP-1 82.8, PDI turbidity inactive, ERp5 block inactive, CAL PDZ FP-2 inactive and RAD52 anneal inh inactive.
`O=C(CN1C(=O)NC2NC(=O)NC21)NC1CCCCC1` (centres undefined) gave CAL PDZ FP-1 39, PDI turbidity inactive, RAD54 inh inactive, ERp5 block inactive, CAL PDZ FP-2 inactive and RAD52 anneal inh inactive.
`CC(=O)c1cccc(CN2CCN(CCc3ccccc3)C(CCO)C2)c1` (centres undefined) gave CAL PDZ FP-1 63, PDI turbidity inactive, ERp5 block inactive, CAL PDZ FP-2 inactive and RAD52 anneal inh inactive.
`COc1ccc(-c2nc(CS(=O)CC(=O)NC(C)CCc3ccccc3)c(C)o2)cc1OC` (centres undefined) gave CAL PDZ FP-1 45, PDI turbidity inactive, RAD54 inh inactive, ERp5 block inactive, CAL PDZ FP-2 inactive and RAD52 anneal inh inactive.
O=C(N[C@H]1CC[C@H](CCNS(=O)(=O)c2ccccc2Cl)O[C@H]1CO)c1ccccc1 was read as RAD54 inh inactive, ERp5 block inactive and RAD52 anneal inh inactive.
For CN(C)C(=O)[C@@H]1[C@@H](CO)[C@@H]2Cn3c(ccc(C4=CCCC4)c3=O)[C@H]1N2CCC(F)(F)F the results were ERp5 block inactive and RAD52 anneal inh inactive.
For CC(=O)N1[C@@H]2c3ccc(-c4ccccc4)c(=O)n3C[C@H]1[C@H](CO)[C@H]2C(=O)N1CCCCC1 the results were RAD54 inh inactive, ERp5 block inactive and RAD52 anneal inh 63.
For COc1ccc(C2c3ccc(O)cc3Oc3ncn(Cc4ccco4)c(=N)c32)cc1OC (centres undefined) the results were CAL PDZ FP-1 inactive, PDI turbidity 33, RAD54 inh inactive, ERp5 block inactive, CAL PDZ FP-2 inactive and RAD52 anneal inh inactive.
`N#Cc1ccc(-c2ccc(C3[C@@H]4CN(C(=O)c5ccc6c(c5)OCO6)C[C@H]3N4)cc2)cc1` (some centres undefined) gave ERp5 block inactive and RAD52 anneal inh 56!.
Screening O=C(C[C@@H]1CC[C@@H]2[C@H](COC[C@@H](O)CN2Cc2cccc(Cl)c2)O1)N1CCOCC1 returned RAD54 inh inactive, ERp5 block inactive and RAD52 anneal inh inactive.
O=C(C[C@@H]1C[C@@H]2c3cc(NC(=O)CC4CC4)ccc3O[C@@H]2[C@@H](CO)O1)NCc1ccc2c(c1)OCO2 was read as RAD54 inh inactive, ERp5 block inactive and RAD52 anneal inh inactive.
`Cc1c(Cl)cccc1NC(=S)N(CCN(C)C)C(C)c1ccccn1` (centres undefined) gave CAL PDZ FP-1 81, PDI turbidity inactive, RAD54 inh inactive, ERp5 block inactive, CAL PDZ FP-2 inactive and RAD52 anneal inh inactive.
For CN(C)C(=O)c1ccc(-c2ccc(C3[C@@H]4CN(S(=O)(=O)c5ccc(F)cc5)C[C@H]3N4)cc2)cc1 (some centres undefined) the results were ERp5 block inactive and RAD52 anneal inh inactive.
For COc1cccc(-c2ccc(C3[C@H]4CNC[C@@H]3N4C(=O)Nc3ccc4c(c3)OCO4)cc2)c1 (some centres undefined) the results were ERp5 block inactive and RAD52 anneal inh 71.
Screening Cc1ccc(-c2nc3ccccc3c(=O)o2)cc1 returned CAL PDZ FP-1 48, PDI turbidity inactive, RAD54 inh inactive, ERp5 block inactive, CAL PDZ FP-2 inactive and RAD52 anneal inh inactive.
COCCN(C(=O)CSc1nnc(-c2cccc(C)c2)n1C)c1c(N)n(Cc2ccccc2)c(=O)[nH]c1=O was read as CAL PDZ FP-1 inactive, PDI turbidity inactive, ERp5 block inactive, CAL PDZ FP-2 inactive and RAD52 anneal inh inactive.
Screening C[C@@H]1CN([C@H](C)CO)C(=O)c2cc(C#Cc3ccncc3)cnc2O[C@H]1CN(C)C(=O)c1ccccc1F returned RAD54 inh inactive, ERp5 block inactive and RAD52 anneal inh inactive.
For Cc1cc(C)n(C(=O)c2cccc(S(=O)(=O)N3CCOCC3)c2)n1 the results were CAL PDZ FP-1 63.6, PDI turbidity inactive, RAD54 inh inactive and CAL PDZ FP-2 inactive.
Screening CC(=O)Nc1ccc(NC(=O)CSc2nc(=O)n3cccc(C)c3n2)cc1 returned CAL PDZ FP-1 inactive, PDI turbidity 32, ERp5 block inactive, CAL PDZ FP-2 inactive and RAD52 anneal inh inactive.
Cc1ccc(C)c(OCC(O)CN2CCC(CN3C(=O)c4cccc5cccc(c45)C3=O)CC2)c1 (centres undefined) was read as CAL PDZ FP-1 inactive, PDI turbidity inactive and CAL PDZ FP-2 inactive.
O=C(COC(=O)c1ccc[nH]c1=O)NCC1CCCO1 (centres undefined) was read as CAL PDZ FP-1 56, PDI turbidity inactive, RAD54 inh inactive and CAL PDZ FP-2 inactive.
